# Most compounds without a hit are left out; they make up all but 2.9% or so of the library.
# Kir21 block: Kir2.1 (mouse) channel inhibition | P35561 | HEK293-Kir2.1, FluxOR thallium flux fluorescence; stronger effect = lower value | B-score at 10 µM | 310,000 tested, 0.85% active | AID 1672;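 active = fluorescence ratio B-score at or below minus 3 SD of library scores, with starting-brightness B-score within 2 SD, cut at about -4.2 in these data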;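 note: channel flux triggered by added potassium and thallium sulfate stimulus; B-score of peak minus minimum fluorescence over baseline after thallium stimulus; more negative B-score means stronger Kir2.1 block with less thallium influx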
# TRPC6 act: mouse TRPC6 channel activation; HEK293-TRPC6 membrane potential dye fluorescence; stronger effect = higher value; B-score at 10 µM; 310,000 tested, 0.13% active;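 active = B-score of the integrated fluorescence ratio above library mean plus 3 SD, and starting fluorescence ratio within library mean plus 5 SD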;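 note: higher score means more depolarization so channel activation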
# TRPC4 act: activators of mouse TRPC4 channel; HEK293 TRPC4beta/mu-opioid, Fluo4 calcium fluorescence; stronger effect = higher value; B-score at 10 µM; Q9QUQ5; 310,000 tested, 0.49% active;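 active = B-score above 5 SD of library B-scores, and initial fluorescence ratio not above library mean plus 5 SD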;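 note: positive B-score marks a calcium rise read as TRPC4 activation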
# Target sequence (Q9QUQ5 whole entry, looked up): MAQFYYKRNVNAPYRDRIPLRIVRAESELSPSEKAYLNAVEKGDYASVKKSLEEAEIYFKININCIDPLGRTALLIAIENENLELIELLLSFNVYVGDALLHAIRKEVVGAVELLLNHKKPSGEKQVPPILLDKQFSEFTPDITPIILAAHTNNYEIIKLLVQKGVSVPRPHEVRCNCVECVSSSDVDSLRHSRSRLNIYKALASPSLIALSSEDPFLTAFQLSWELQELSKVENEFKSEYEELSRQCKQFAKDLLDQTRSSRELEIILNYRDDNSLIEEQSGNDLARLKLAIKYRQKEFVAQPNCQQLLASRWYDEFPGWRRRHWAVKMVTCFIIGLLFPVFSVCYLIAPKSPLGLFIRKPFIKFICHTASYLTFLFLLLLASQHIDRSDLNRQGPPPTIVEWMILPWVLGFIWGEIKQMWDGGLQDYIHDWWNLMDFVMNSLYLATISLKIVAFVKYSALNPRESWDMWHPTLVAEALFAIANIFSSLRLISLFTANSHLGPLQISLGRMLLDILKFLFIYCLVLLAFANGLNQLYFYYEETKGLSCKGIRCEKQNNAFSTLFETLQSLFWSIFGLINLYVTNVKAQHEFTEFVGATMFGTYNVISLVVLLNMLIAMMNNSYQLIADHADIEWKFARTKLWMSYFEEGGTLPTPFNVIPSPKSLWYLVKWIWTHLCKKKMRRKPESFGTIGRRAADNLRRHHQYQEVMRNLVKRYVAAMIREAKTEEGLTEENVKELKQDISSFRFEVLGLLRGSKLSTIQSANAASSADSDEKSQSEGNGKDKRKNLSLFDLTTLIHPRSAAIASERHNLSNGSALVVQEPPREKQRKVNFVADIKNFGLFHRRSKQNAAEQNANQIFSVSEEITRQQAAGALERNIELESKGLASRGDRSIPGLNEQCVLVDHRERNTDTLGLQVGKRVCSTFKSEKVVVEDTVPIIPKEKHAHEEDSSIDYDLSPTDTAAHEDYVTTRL
#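 Assay system: HEK293 stable line with TRPC4beta plus mu-opioid receptor. Times: dye 45 min RT, read 110 s. Measured by: kinetic Fluo4 calcium fluorescence. Measure: B score of integrated ratio. Controls: assay buffer as low control, maximal DAMGO as high control.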
# TRPC4 block: inhibitors of mouse TRPC4 channel; Q9QUQ5; HEK293 TRPC4beta/mu-opioid, DAMGO-evoked Fluo4 calcium flux; stronger effect = lower value; B-score at 10 µM; 300,000 tested, 0.39% active;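 active = B-score over 3 SD under the library average, no early fluorescence shift, positive overall ratio signal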
#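 Material: HEK293 cells with stable TRPC4beta plus mu-opioid receptor expression / Probe or stimulus: DAMGO in two steps, submaximal then maximal / Compound: single concentration per test compound / Technique: kinetic Fluo4 fluorescence imaging of calcium influx / Read-out: per-well B score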
# TRPC6 inh: inhibitors of mouse TRPC6 channel | Q61143 | HEK293-TRPC6, membrane potential dye, ACh-evoked depolarization; stronger effect = lower value | B-score at 10 µM | 310,000 tested, 1.1% active;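 active = B-score under library mean minus 3 SD, initial fluorescence not abnormally high, positive integrated signal ratio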;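 note: B-score derived from integrated fluorescence ratio over the kinetic read; more negative B-score means stronger inhibition of depolarization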
# TRPC4 potent: allosterically enhances the mouse TRPC4 cation channel. Q9QUQ5. HEK293 TRPC4beta/mu-opioid, DAMGO EC20, Fluo-4 Ca2+ flux; stronger effect = higher value. B-score at 10 µM. 310,000 tested, 0.42% active. AID 2227;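 active = B-score of calcium response area above 5 SD of library B-scores, with initial fluorescence ratio within 5 SD of library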;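 note: B-score of integrated fluorescence ratio over time as area under calcium response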
# TRPC4 spec 2: mouse TRPC4 off-target activity of TRPC6 inhibitors, second screen | shares compounds with TRPC6 inh | HEK293 TRPC4/MOR, membrane potential dye fluorescence; channel activated by saturating DAMGO dose | inhibition, % at 10 µM | 920 tested, 42% active | AID 2776;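 active = compounds whose fluorescence signal differed from control wells by over 3 SD, either direction, in both duplicate plates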
# TRPC4 spec: mouse TRPC4 off-target activity of TRPC6 inhibitors. shares compounds with TRPC6 inh. HEK293 TRPC4/mu-opioid, membrane potential fluorescence. activity change, negative = inhibition, % at 10 µM. 920 tested, 61% active. AID 2777;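 active = rise or fall in signal beyond 3 SD of buffer-only wells in both replicate plates, either sign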;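 note: integrated kinetic ratio of fluorescence range over baseline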
# HEK293 MPD ctr 2-1: second check of TRPC6 inhibitor effects in parental HEK293 cells | shares compounds with TRPC6 inh | parental HEK293 membrane potential dye fluorescence; maximal acetylcholine challenge after compound addition | signal change vs control, % at 10 µM | 920 tested, 31% active | AID 2779;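 active = membrane potential signal moving either way by over 3 SD of the maximum-effect control, in both duplicate plates, meaning non-specific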
# HEK293 MPD ctr-1: counter-screen for TRPC6 inhibitors: effect in parental HEK293 cells; parental HEK293 membrane potential dye fluorescence; 920 tested, 60% active; shares compounds with TRPC6 inh; membrane potential signal change, % at 10 µM; AID 2780;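 active = membrane potential signal shifting up or down by more than 3 SD of buffer-only wells, on both duplicate plates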
# HEK293 MPD ctr-2: counter-screen for TRPC6 modulators: effect in parental HEK293 cells | shares compounds with TRPC6 inh | membrane potential dye fluorescence | membrane potential signal change, % at 10 µM | 2,400 tested, 51% active | AID 488924;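 active = membrane potential signal moves up or down beyond 5 SD from buffer-only wells, on both duplicate plates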
# HEK293 MPD ctr 2-2: parental HEK293 nonspecific activity of TRPC6 modulators, second screen; shares compounds with TRPC6 inh; membrane potential dye fluorescence; after compound, maximal acetylcholine stimulation; inhibition, % at 10 µM; 2,400 tested, 14% active; AID 488926;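 active = membrane potential signal drops by more than 5 SD from the mean control signal, in both duplicate plates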;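 note: plate controls were acetylcholine ECmax control wells for no effect and buffer only wells for full effect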
# TRPC4/MOR mod: selectivity of TRPC6 modulators against mouse TRPC4. shares compounds with TRPC6 inh. HEK293 TRPC4/mu-opioid, membrane potential fluorescence. percent change from control (negative = decrease, positive = increase), % at 10 µM. 2,400 tested, 69% active;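 active = membrane potential signal moved up or down beyond 5 SD of buffer control wells, in both duplicate plates, actives on both sides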;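 note: plate controls were assay buffer wells for no effect and DAMGO maximal-effect wells for full effect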
# TRPC4 ctr inh 2: second selectivity test of TRPC6 modulators against mouse TRPC4 | shares compounds with TRPC6 inh | HEK293 TRPC4/mu-opioid, membrane potential dye fluorescence; stimulated with maximal-effect DAMGO | inhibition, % at 10 µM | 2,400 tested, 55% active | AID 488928;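 active = drop in membrane potential signal beyond 5 SD of the control wells in both duplicate plates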;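 note: TRPC4 counter screen for TRPC6 hits run under conditions tuned for TRPC6 not TRPC4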
# TRPC6 inh conf: mouse TRPC6 inhibitor confirmation; shares compounds with TRPC6 inh; HEK293-TRPC6, membrane potential dye, ACh-evoked depolarization; inhibition, % at 10 µM; 3,300 tested, 43% active;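 active = fluorescence ratio falls more than 5 SD below the full-stimulation control mean, in both duplicate runs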;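 note: integrated fluorescence ratio of peak minus minimum over baseline after agonist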
# TRPC6 act conf: mouse TRPC6 activator confirmation | shares compounds with TRPC6 inh | HEK293-TRPC6 membrane potential dye fluorescence, FDSS | activation, % at 10 µM | 2,800 tested, 11% active;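 active = ratio signal rise beyond 5 SD above unstimulated control wells' mean, seen in both duplicate runs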;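 note: plate controls were buffer EC0 wells for no effect and acetylcholine ECmax response for full effect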
# Numbers without * were called inactive; i = inactive; / = no result given.
SMILES,Kir21 block,TRPC6 act,TRPC4 act,TRPC4 block,TRPC6 inh,TRPC4 potent,TRPC4 spec 2,TRPC4 spec,HEK293 MPD ctr 2-1,HEK293 MPD ctr-1,HEK293 MPD ctr-2,HEK293 MPD ctr 2-2,TRPC4/MOR mod,TRPC4 ctr inh 2,TRPC6 inh conf,TRPC6 act conf
COc1ccc(CCNCc2cccn2C)cc1OC,-0.22,i,i,i,i,i,/,/,/,/,/,/,/,/,/,/
COc1c(C)cc(C(=O)C2CCCN(Cc3ccccn3)C2)cc1C (stereo unspecified),0.15,i,i,i,i,i,/,/,/,/,/,/,/,/,/,/
Cn1c(=O)n(C)c2cc([N+](=O)[O-])c(N3CCNCC3)cc21,-0.62,i,i,i,-6.3*,i,/,/,/,/,-276%*,70%*,-46%*,54%*,52%*,i
CN1C(=O)/C(=C\c2ccc(N3CCCCC3)o2)C(=O)NC1=S,-0.68,i,i,i,i,i,/,/,/,/,/,/,/,/,/,/
C[n+]1c2ccccc2nc2ccc(NCCO)cc21,-0.46,i,i,i,-7.4*,i,/,/,/,/,-114%*,133%*,-36%*,50%*,66%*,i
COc1ccc(C(=O)Oc2cccc3cccnc23)cc1S(=O)(=O)N1CCOCC1,0.8,i,i,i,i,i,/,/,/,/,/,/,/,/,/,/
CN1CCc2nc(SCc3cccc(Br)c3)c(C#N)cc2C1,0.07,i,i,i,i,i,/,/,/,/,/,/,/,/,/,/
OC(c1ccccc1)(c1ccccc1)C1CN2CCC1CC2 (stereo unspecified),-0.98,i,i,i,-7.9*,i,i,i,i,i,/,/,/,/,i,i
N#CC(C#N)=NNc1ccc(-n2ccc(C(F)(F)F)n2)cc1,-6*,i,i,i,-9.2*,i,/,/,/,/,170%*,i,27%*,71%*,62%*,i
COc1ccccc1Sc1ccccc1CC(C)N (stereo unspecified),-3,i,i,i,-5*,i,/,/,/,/,i,i,i,66%*,44%*,i
CCOc1ccc(-c2cc(C)[n+](CCN3CCOCC3)c(-c3ccc(OCC)cc3)c2)cc1,-1.1,i,i,i,i,i,/,/,/,/,/,/,/,/,/,/
COc1ccc(OC)c(NP(=O)(Oc2ccc(Cl)cc2)Oc2ccc(Cl)cc2)c1,-0.14,i,i,i,i,i,/,/,/,/,/,/,/,/,/,/
CCCN(CC1CC1)CC(O)c1ccccc1 (stereo unspecified),-0.94,i,i,i,i,i,/,/,/,/,/,/,/,/,/,/
CN(C)c1ccc(CN2CC=C(c3ccc(F)cc3)CC2)cc1,-0.57,i,i,i,-7.9*,i,75%*,i,i,i,/,/,/,/,i,i
CC1CN(c2ccc([N+](=O)[O-])c(N3CCCCC3)c2)CCN1 (stereo unspecified),-0.96,i,i,i,-5.3*,i,/,/,/,/,i,i,-10%*,i,i,i
COc1cccc(C(=O)C2CCCN(C3CCOCC3)C2)c1 (stereo unspecified),0.76,i,i,i,i,i,/,/,/,/,/,/,/,/,/,/
C[C@H](NC(=O)N1C[C@H]2C[C@@H](C1)c1cccc(=O)n1C2)C(=O)Nc1ccc(F)c(F)c1,1.2,i,i,i,i,i,/,/,/,/,/,/,/,/,/,/
CC(C)Cc1nc(N2CCNCC2)c(C#N)c2c1CCC2,-2.4,i,i,i,-10*,i,34%*,6.0%*,i,14%*,/,/,/,/,72%*,i
CCC(C)/C=C(C)/C=C/C1=CC2=C(Cl)C(=O)C(C)(OC(C)=O)C(=O)C2=CO1 (stereo unspecified),0.64,i,i,i,-6.5*,i,/,/,/,/,-84%*,69%*,-22%*,93%*,88%*,i
C[C@H]1OC[C@@H](C[N+](C)(C)C)O1,-0.33,i,88*,i,-6.7*,i,i,34%*,i,4.8%*,/,/,/,/,70%*,/
CCn1ccnc1CN1CCCC(C(=O)c2cccc(C(F)(F)F)c2)C1 (stereo unspecified),-1.2,i,i,i,-5.1*,i,/,/,/,/,i,i,8.0%*,65%*,62%*,/
N/C(=N\[N+](=O)[O-])N1CCN(C(=O)Oc2ccccc2)CC1,-1.4,i,i,i,i,i,/,/,/,/,/,/,/,/,/,/
OCCNc1c2c(nc3ccccc13)CCCC2,-1.3,i,i,i,-6.7*,i,i,-23%*,i,-362%*,/,/,/,/,i,i
CN(C)C(Cc1ccccc1)C(=O)c1c[nH]c2ccccc12 (stereo unspecified),-1.4,i,i,i,i,i,/,/,/,/,/,/,/,/,/,/

# High-throughput results from PubChem BioAssay.
